An excerpt weighted towards active compounds, which were near 2.4% of everything screened.
Myeloid diff MLP = compounds promoting myeloid differentiation; calls only at 10 µM; 360,000 tested, 1% active; ER-HoxA9 myeloid progenitors, lysozyme-GFP differentiation, flow cytometry;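 active = normalized GFP-positive differentiation at or above the plate's own cutoff, the solvent-only control mean plus 3 SD; inconclusive = no clear call, values can overlap the other calls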;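 note: cells exposed to compound for four days before flow analysis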
CendR NRP1 mod = modulators of CendR peptide binding to human neuropilin-1; inhibition, % at 25 µM; FAM-RPARPAR peptide binding to NRP-1, fluorescence polarization; O14786; 360,000 tested, 0.85% active;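 active = inhibition or corrected inhibition above about 18%, plus a signal ratio from 0.5 to 1.5, limit read from the data, passing the limit was not always enough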
SENP1 inh = blocks the human SENP1 SUMO protease catalytic domain | Q9P0U3 | recombinant SENP1 catalytic domain, CyPet-SUMO1-YPet FRET cleavage | inhibition, % at 10 µM | 360,000 tested, 0.21% active | AID 624204;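 active = inhibition at least 30% at 10 µM, raw YFP signal under a set limit, fluorescence ratio 0.5 to 1.5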;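 note: 0% = enzyme with DMSO and 100% = no enzyme wells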
Target sequence (Q9P0U3 419-644 limits assumed): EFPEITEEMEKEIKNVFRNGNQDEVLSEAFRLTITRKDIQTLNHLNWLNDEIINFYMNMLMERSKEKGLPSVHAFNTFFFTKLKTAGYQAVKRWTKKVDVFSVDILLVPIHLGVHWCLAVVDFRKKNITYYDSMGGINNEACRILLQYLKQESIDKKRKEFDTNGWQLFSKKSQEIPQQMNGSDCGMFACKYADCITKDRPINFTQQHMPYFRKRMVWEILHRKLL
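Test system: recombinant human SENP1 catalytic domain, His6-tagged / Medium: pH 8 Tris buffer with EDTA, NaCl, BME, BSA, NP40, catalase / Also added: SUMO1 FRET substrate flanked by Cypet and Ypet, 25 nM / Times: 50 min reaction at room temperature / Signal: FRET, CFP and YFP emission / Control set: no-enzyme low control and enzyme-plus-DMSO high control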
DAGLB inhibitor = blocks human DAGLB lipase activity; Q8NCG7; HEK293T DAGLB membrane lysate, EnzChek fluorogenic substrate; inhibition, % at 5.17 µM; 340,000 tested, 0.059% active; in the data active = inhibition above about 34%;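 note: 0% = enzyme with vehicle and 100% = wells lacking enzyme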
MT1-MMP act inh = inhibitors of human MT1-MMP activation. HT1080 RFP-PRO-GFP cells, GFP/RFP ratio fluorescence, overnight; percent of plate control window, DMSO zero. GFP/RFP ratio change, % at 20 µM. P50281. 360,000 tested, 0.061% active;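 active = GFP/RFP ratio change of at least 30% with cell ATP level not reduced by more than half and red fluorescence within 50% of control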
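Assay system – RFP-PRO-GFP reporter HT1080 cells · Compound dosing – single dose of 20 µM compound, 1% DMSO final · Incubation – overnight compound exposure at 37 °C · Measure – GFP/RFP fluorescence ratio · Benchmarks – DMSO wells and RFP-L50D-GFP cells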
beta cell repl = induces beta-cell replication in MIN6 cells. MIN6 cells proliferation, ATPlite luminescence, 48 h; cells starved in 0.2% serum; 100% = growth in 10% serum. proliferation, % at 10 µM. 330,000 tested, 0.29% active. AID 2380;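 active = compounds whose signal lies at least 3.5 SD above the mean of all wells on their plate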;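 note: 0% = DMSO-treated cells in low-serum medium and 100% = 10% serum control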
Numbers without * were called inactive; i = inactive; ? = inconclusive; · = no result given; + = active, no number.

SMILES	Myeloid diff MLP	CendR NRP1 mod	SENP1 inh	DAGLB inhibitor	MT1-MMP act inh	beta cell repl
COc1cc(/C=C/C(=O)OCC(=O)NC(=O)NC(C)C)ccc1O	i	3	-36	3	4	-1
COc1ccccc1NC(=O)C1CCC(CNc2c(N3CCCCC3)c(=O)c2=O)CC1 (stereo unspecified)	i	-10	1	-1	4	-3
COC(=O)Nc1cc(C(=O)c2ccc(Cl)cc2Cl)c[nH]1	i	-12	6	-3	2	0
CCOc1ccc(N(CC(=O)NCc2ccccc2Cl)S(=O)(=O)c2c(C)noc2C)cc1	?	10	-2	-8	-3	-3
COc1cc(NC(=S)N2CCN(C(c3ccccc3)c3ccccc3)CC2)cc(OC)c1	+	2	-1	-6	-26	-3
Cc1c(CC(=O)O)c(=O)oc2c(C)c3occ(-c4ccccc4)c3cc12	i	45*	-11	4	2	-2
O=[N+]([O-])c1cc(-c2csc(NCCc3nc4cc(Cl)c(Cl)cc4n3CCCO)n2)ccc1Cl	i	31*	4	6	3	-8
COc1ccc(-c2oc3c(c2C(=O)OCCO)C(OCCO)CCC3)cc1 (stereo unspecified)	i	12	2	·	6	·
Cn1nc([N+](=O)[O-])c(C(C#N)c2ccccn2)c(Cl)c1=O (stereo unspecified)	?	19	-6	-2	-7	-6
Cc1ccc2c(cnn2C(=O)CCC(=O)N2CCCCC2)c1	i	5	1	-2	-3	-4
COc1ccccc1N1C(=O)N(C(C)=O)C2C1Nc1ccccc1N2C (stereo unspecified)	+	-61	-30	2	-165	-3
N#Cc1c(N)n(-c2ccccc2N)c2nc3ccccc3nc12	i	-9	-40	-2	3	-2
Cc1cccc(Cc2c(C)nc3c(C(=O)NCc4ccco4)cnn3c2C)c1	+	-19	-4	-1	-5	-4
CS(=O)(=O)c1nc(S(=O)(=O)c2ccc(Cl)cc2)c(N2CCN(CCO)CC2)s1	+	-5	0	0	-3	-2
COc1cc(C(=O)N2CCCCC2c2cc(C(=O)N3CCOCC3)no2)cc(OC)c1C (stereo unspecified)	i	6	1	·	5	·
COc1ccc(OC)c(N/C(=N/C(=S)Nc2ccccc2)Nc2nc(C)cc(C)n2)c1	+	2	-1	·	5	2
CNC(=S)NNC(=O)c1cn(C)nc1C	i	19	-2	-2	2	0
Brc1ccc(-c2nc(N/N=C/c3cccnc3)c3ccccc3n2)cc1	+	10	-11	-7	0	-5
Cn1cc(CN2CCC(C(=O)Nc3cccc(-c4cccc(F)c4)c3)CC2)cn1	i	-4	2	3	-1	-3
O=C(CCc1nnc(CCCc2ccccc2)o1)NC(C1CC1)C1CC1	i	-2	2	1	0	-4
CCCCc1ccc(S(=O)(=O)NC(=O)C2(C)CCN2C(=O)Cc2ccccc2)cc1 (stereo unspecified)	i	2	0	·	2	·
Cc1noc(C)c1C(=O)N1CCC1(C)C(=O)NS(=O)(=O)c1ccc(Cl)cc1 (stereo unspecified)	i	10	1	·	2	·
N#Cc1c(-c2ccccc2)c(C#N)c2nc3ccccc3n2c1N	+	-16	-32	-1	1	-5
COCCN(C(=O)COC(=O)CCC1CCCC1)c1c(N)n(Cc2ccccc2)c(=O)[nH]c1=O	i	0	1	-1	-2	-3
CC(C)(C)OC(=O)[C@H](CCCCN)NC(=O)c1nc[nH]c1C(=O)NCCCCCN	i	21*	-1	-2	3	-2
SMILES	Myeloid diff MLP	CendR NRP1 mod	SENP1 inh	DAGLB inhibitor	MT1-MMP act inh	beta cell repl
O=C(CNC(=O)c1ccccc1)NCCCSc1ccccc1	i	27*	0	-2	1	-4
CN1CCc2nc(SCC(=O)Nc3ccc(OC(F)(F)F)cc3)c(C#N)c(-c3cccs3)c2C1	+	-26	26	-5	-14	-5
O=C(/C=C/c1ccco1)N/C(=C\c1ccccc1)C(=O)NCCc1nc2ccccc2[nH]1	i	40*	15	-1	-7	-5
CC(C)(C)NC(=O)c1cnn2c1NC(c1ccc(F)cc1)CC2C(F)(F)F (stereo unspecified)	i	0	2	-6	1	0
COc1ccccc1-c1cnc(C(O)c2ccc(F)c(F)c2)[nH]1 (stereo unspecified)	i	1	-1	·	4	·
CCOC(=O)N1CCC(NC(=O)c2ccc3c(c2)N(C)C(=O)/C(=C/c2cccc(OC)c2)S3)CC1	i	9	2	-2	-4	-5
Cc1cc(SCC(=O)N/N=C/c2ccc(O)c(O)c2O)c(C)cc1Br	+	12	2	24	-19	-5
CC(C)(C)C(=O)/C=C(\N)c1ccccn1	+	4	-5	-2	1	-1
COc1cc(OC)cc(C(=O)Nc2ccccc2S(=O)(=O)N2CCCC2OC(C)=O)c1 (stereo unspecified)	i	18*	3	-3	-5	8
Cc1cc(C(=O)N2CCN(c3ccccc3Cl)CC2)c(C)o1	i	3	-7	-2	-4	-5
O=[N+]([O-])c1ccc(Nc2ccccc2)c2nonc12	i	-78	21	27	-35	-1
CC(=O)C1CCC2C3CC(O)C4=CC(=O)CCC4(C)C3C(=O)CC12C (stereo unspecified)	+	-6	3	1	16	·
CC(C)(C)c1ccc(S(=O)(=O)N2CCN(c3ncccn3)CC2)cc1	i	27*	1	0	2	-2
O=C(Nc1nc2ccccc2s1)c1ccc([N+](=O)[O-])o1	i	-6	-1	5	4	-4
C=CCn1c(CCNC(=O)c2ccc(Cl)c(Cl)c2)nnc1SCCOc1ccc(OC)cc1	i	26*	0	-3	9	-5
CC(C)[C@@H](C(=O)N1CCCC1)N1C(=O)N2CCc3c([nH]c4ccccc34)[C@@]2(C)C1=O	i	-2	1	0	0	-1
COc1ccc2[nH]c(=O)c(CNc3cc(C)ccc3C)cc2c1	i	-12	-11	0	-6	-1
COC(=O)C(C)Sc1nnc(SC(C)C(=O)OC)s1 (stereo unspecified)	i	36*	2	-2	2	-2
COC(=O)c1cc(NC(=O)CCc2c(C)nc3ncnn3c2C)cc(C(=O)OC)c1	+	-5	1	2	-20	-2
Cc1[nH]c2ccccc2c1/C=C/C(=O)c1ccncc1	+	-81	-37	-1	-9	-3
C[C@H](CO)N1C[C@H](C)[C@H](CN(C)C(=O)NC2CCCCC2)Oc2ncc(Br)cc2C1=O	+	-2	1	1	0	·
